ChEMBL document CHEMBL4251662, “Alkyl indole-based cannabinoid type 2 receptor tools: Exploration of linker and fluorophore attachment” (Eur J Med Chem, 2018)
Active and inactive are the calls of the source. The rule behind the calls is not given here.

What was measured:
[1] = biological target: T1, Cannabinoid receptor 2 (Homo sapiens, UniProt P34972); assay: Displacement of [3H]CP55,940 from N-terminal HA-tagged human CB2 receptor expressed in HEK293 cell membranes at 10 uM after 1 hr by microbeta scintillation counting method relative to control
In short: (§1)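 Single-point competition screen against [3H]CP55,940 in HEK293 cells over-expressing 3HA-tagged hCB2 or hCB1. Compounds giving more than 50% displacement went on to full concentration-response curves.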

[2] = biological target: T1, Cannabinoid receptor 2; assay: Agonist activity at N-terminal HA-tagged human CB2 receptor expressed in HEK293 cells transfected with YFP-Epac-RLuc assessed as decrease in forskolin-stimulated cAMP level by BRET assay relative to control; format: functional, cell-based
In short: (§2)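 BRET cAMP biosensor read-out in HEK293 cells expressing HA-tagged human CB1 or CB2, with forskolin stimulation (5 µM). Concentration-response curves; area-under-curve values normalised to forskolin alone = 100% and basal = 0%. EC50 taken for agonists and IC50 for inverse agonists. Mean of at least three independent experiments, each point in duplicate.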

[3] = biological target: T2, Cannabinoid receptor 1 (Homo sapiens, UniProt P21554); assay: Displacement of [3H]CP55,940 from N-terminal HA-tagged human CB1 receptor expressed in HEK293 cell membranes at 10 uM after 1 hr by microbeta scintillation counting method relative to control; in short: as §1
[4] = biological target: T1, Cannabinoid receptor 2; assay: Agonist activity at N-terminal HA-tagged human CB2 receptor expressed in HEK293 cells transfected with YFP-Epac-RLuc assessed as decrease in forskolin-stimulated cAMP level by BRET assay; format: functional, cell-based; in short: as §2
[5] = biological target: T2, Cannabinoid receptor 1; assay: Displacement of [3H]CP55,940 from N-terminal HA-tagged human CB1 receptor expressed in HEK293 cell membranes after 1 hr by microbeta scintillation counting method; conditions: read-out: Ki
[6] = biological target: T2, Cannabinoid receptor 1; assay: Agonist activity at N-terminal HA-tagged human CB1 receptor expressed in HEK293 cells transfected with YFP-Epac-RLuc assessed as decrease in forskolin-stimulated cAMP level by BRET assay relative to control; format: functional, cell-based; in short: as §2
[7] = biological target: T1, Cannabinoid receptor 2; assay: Agonist activity at N-terminal HA-tagged human CB2 receptor expressed in HEK293 cells transfected with YFP-Epac-RLuc assessed as decrease in forskolin-stimulated cAMP level at 10 uM by BRET assay; format: functional, cell-based
In short: (§3)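 Single-concentration screen at 10 µM in CB receptor-expressing HEK293 cells, run with and without CP55,940 as reference agonist. Forskolin-stimulated cAMP read by BRET biosensor. A fall in cAMP is scored as agonism and a rise as inverse agonism.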

[8] = system: HEK293; assay: Effect on forskolin-stimulated cAMP level in HEK293 cells at 1 uM by BRET assay relative to control; format: ADME, cell-based; conditions: human, hek293, 1 µM
In short: (§4)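 Wild-type HEK293 cells lacking transfected receptor, tested at 10 µM and 1 µM. Forskolin-stimulated cAMP measured by BRET as a check that responses are receptor-mediated.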

[9] = biological target: T2, Cannabinoid receptor 1; assay: Agonist activity at N-terminal HA-tagged human CB1 receptor expressed in HEK293 cells transfected with YFP-Epac-RLuc assessed as decrease in forskolin-stimulated cAMP level at 10 uM by BRET assay; format: functional, cell-based; in short: as §3
[10] = system: HEK293; assay: Effect on forskolin-stimulated cAMP level in HEK293 cells at 10 uM by BRET assay relative to control; format: ADME, cell-based; conditions: human, hek293, 10 µM; in short: as §4
[11] = biological target: T1, Cannabinoid receptor 2; assay: Displacement of [3H]CP55,940 from N-terminal HA-tagged human CB2 receptor expressed in HEK293 cell membranes after 1 hr by microbeta scintillation counting method; conditions: read-out: Ki
[12] = biological target: T1, Cannabinoid receptor 2; assay: Inverse agonist activity at N-terminal HA-tagged human CB2 receptor expressed in HEK293 cells transfected with YFP-Epac-RLuc assessed as increase in forskolin-stimulated cAMP level at 10 uM by BRET assay; format: functional, cell-based
[13] = biological target: T1, Cannabinoid receptor 2; assay: Inverse agonist activity at N-terminal HA-tagged human CB2 receptor expressed in HEK293 cells transfected with YFP-Epac-RLuc assessed as increase in forskolin-stimulated cAMP level by BRET assay; format: functional, cell-based; in short: as §2
[14] = biological target: T1, Cannabinoid receptor 2; assay: Inverse agonist activity at N-terminal HA-tagged human CB2 receptor expressed in HEK293 cells transfected with YFP-Epac-RLuc assessed as increase in forskolin-stimulated cAMP level by BRET assay relative to control; format: functional, cell-based; in short: as §2
[15] = biological target: Proprotein convertase subtilisin/kexin type 9 (Homo sapiens) (UniProt Q8NBP7); assay: Inhibition of PCSK9 (unknown origin)
[16] = biological target: T3, Potassium voltage-gated channel subfamily KQT member 3 (Homo sapiens) (UniProt O43525); assay: Agonist activity at KCNQ3 (unknown origin)
T3 sequence (whole entry): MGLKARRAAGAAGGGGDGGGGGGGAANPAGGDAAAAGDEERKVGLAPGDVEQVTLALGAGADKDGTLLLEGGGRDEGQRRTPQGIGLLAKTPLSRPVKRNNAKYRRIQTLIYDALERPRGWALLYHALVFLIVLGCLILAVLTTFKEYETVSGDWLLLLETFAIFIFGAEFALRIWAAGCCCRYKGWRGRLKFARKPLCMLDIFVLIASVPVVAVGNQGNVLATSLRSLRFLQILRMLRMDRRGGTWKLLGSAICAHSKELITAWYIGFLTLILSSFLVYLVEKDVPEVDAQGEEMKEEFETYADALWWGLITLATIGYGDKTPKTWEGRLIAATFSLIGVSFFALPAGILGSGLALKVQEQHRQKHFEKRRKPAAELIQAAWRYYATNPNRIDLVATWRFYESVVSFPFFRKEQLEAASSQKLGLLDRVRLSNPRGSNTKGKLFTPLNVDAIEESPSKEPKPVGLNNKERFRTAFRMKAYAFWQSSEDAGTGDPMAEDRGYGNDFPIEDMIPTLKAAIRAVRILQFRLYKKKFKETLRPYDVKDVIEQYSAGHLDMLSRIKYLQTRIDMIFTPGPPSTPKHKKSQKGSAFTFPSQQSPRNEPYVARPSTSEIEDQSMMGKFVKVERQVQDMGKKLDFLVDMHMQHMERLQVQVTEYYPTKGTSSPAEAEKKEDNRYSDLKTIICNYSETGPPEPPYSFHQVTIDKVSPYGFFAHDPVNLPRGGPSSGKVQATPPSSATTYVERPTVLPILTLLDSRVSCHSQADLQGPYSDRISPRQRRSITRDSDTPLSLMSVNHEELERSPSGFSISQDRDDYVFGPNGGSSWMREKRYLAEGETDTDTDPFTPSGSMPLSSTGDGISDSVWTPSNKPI

[17] = biological target: Interleukin-17A (Homo sapiens) (UniProt Q16552); assay: Inhibition of IL-17 (unknown origin) assessed as disruption of IL-17 protein-protein interaction
[18] = biological target: Potassium voltage-gated channel subfamily KQT member 2 (Homo sapiens) (UniProt O43526); assay: Agonist activity at KCNQ2 (unknown origin)
[19] = system: Leishmania donovani; assay: Growth inhibition of Leishmania donovani; format: functional, organism-based
[20] = biological target: T4, Free fatty acid receptor 4 (Homo sapiens) (UniProt Q5NUL3); assay: Agonist activity at GPR120 (unknown origin); format: functional
T4 sequence (whole entry): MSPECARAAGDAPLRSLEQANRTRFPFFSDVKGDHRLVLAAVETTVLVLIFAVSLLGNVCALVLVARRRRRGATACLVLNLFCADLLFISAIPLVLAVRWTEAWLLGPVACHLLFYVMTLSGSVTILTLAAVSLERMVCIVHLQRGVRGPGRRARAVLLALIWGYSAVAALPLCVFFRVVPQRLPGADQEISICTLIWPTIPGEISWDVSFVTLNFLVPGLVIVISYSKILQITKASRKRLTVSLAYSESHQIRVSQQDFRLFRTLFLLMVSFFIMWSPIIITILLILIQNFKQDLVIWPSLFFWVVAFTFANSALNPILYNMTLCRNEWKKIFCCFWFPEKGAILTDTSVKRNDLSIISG

[21] = biological target: T5, Nicotinamide N-methyltransferase (Homo sapiens) (UniProt P40261); assay: Inhibition of NNMT (unknown origin)
T5 sequence (whole entry): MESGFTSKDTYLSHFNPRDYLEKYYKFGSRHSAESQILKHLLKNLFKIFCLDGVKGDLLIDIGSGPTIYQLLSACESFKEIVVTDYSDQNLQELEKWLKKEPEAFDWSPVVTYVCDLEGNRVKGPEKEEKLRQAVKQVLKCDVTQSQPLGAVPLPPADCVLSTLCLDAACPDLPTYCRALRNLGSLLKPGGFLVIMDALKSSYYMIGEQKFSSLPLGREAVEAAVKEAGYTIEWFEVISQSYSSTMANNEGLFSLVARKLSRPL

T2 sequence (P21554 whole entry): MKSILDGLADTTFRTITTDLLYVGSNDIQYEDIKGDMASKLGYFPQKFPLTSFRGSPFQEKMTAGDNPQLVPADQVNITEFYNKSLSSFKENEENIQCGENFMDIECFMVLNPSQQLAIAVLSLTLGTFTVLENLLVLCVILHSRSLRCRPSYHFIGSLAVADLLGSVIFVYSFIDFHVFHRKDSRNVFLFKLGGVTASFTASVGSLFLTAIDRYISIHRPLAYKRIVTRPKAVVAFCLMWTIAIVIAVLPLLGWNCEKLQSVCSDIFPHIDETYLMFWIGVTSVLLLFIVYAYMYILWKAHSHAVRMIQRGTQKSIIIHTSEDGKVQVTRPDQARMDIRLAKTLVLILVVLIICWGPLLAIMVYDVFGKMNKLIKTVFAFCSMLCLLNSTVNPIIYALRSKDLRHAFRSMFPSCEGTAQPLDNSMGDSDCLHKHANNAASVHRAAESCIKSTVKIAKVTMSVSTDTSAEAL
T1 sequence (P34972 whole entry): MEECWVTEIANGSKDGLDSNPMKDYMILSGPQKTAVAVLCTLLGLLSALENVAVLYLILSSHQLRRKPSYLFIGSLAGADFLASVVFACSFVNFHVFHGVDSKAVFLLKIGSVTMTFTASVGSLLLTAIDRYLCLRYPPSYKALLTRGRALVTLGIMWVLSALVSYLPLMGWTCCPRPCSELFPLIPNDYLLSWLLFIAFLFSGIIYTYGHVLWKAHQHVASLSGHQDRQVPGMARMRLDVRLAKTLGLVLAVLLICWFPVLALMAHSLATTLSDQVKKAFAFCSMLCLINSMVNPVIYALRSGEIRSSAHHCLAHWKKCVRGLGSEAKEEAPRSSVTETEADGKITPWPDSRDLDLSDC
Chain of Proprotein convertase subtilisin/kexin type 9 (Homo sapiens) (Q8NBP7 31-152 limits assumed): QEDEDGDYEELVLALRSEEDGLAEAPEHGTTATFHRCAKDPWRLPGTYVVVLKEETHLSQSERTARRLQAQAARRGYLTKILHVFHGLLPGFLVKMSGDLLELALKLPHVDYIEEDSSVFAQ
Chain of Proprotein convertase subtilisin/kexin type 9 (Homo sapiens) (Q8NBP7 153-692 limits assumed): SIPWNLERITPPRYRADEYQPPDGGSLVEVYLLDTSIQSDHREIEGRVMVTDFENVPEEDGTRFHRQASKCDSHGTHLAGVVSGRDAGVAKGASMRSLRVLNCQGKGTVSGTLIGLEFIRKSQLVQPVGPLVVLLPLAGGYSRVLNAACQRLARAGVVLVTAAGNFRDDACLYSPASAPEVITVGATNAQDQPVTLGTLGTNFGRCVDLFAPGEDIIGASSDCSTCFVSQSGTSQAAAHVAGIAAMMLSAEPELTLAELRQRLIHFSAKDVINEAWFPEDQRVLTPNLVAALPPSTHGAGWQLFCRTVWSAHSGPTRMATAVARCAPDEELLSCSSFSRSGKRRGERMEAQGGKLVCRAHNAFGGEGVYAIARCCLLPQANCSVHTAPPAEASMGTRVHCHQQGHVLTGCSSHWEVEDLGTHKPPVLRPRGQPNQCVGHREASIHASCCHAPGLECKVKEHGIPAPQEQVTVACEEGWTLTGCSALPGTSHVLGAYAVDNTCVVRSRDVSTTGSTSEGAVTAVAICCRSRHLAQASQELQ
Chain of Potassium voltage-gated channel subfamily KQT member 2 (Homo sapiens) (O43526 whole entry): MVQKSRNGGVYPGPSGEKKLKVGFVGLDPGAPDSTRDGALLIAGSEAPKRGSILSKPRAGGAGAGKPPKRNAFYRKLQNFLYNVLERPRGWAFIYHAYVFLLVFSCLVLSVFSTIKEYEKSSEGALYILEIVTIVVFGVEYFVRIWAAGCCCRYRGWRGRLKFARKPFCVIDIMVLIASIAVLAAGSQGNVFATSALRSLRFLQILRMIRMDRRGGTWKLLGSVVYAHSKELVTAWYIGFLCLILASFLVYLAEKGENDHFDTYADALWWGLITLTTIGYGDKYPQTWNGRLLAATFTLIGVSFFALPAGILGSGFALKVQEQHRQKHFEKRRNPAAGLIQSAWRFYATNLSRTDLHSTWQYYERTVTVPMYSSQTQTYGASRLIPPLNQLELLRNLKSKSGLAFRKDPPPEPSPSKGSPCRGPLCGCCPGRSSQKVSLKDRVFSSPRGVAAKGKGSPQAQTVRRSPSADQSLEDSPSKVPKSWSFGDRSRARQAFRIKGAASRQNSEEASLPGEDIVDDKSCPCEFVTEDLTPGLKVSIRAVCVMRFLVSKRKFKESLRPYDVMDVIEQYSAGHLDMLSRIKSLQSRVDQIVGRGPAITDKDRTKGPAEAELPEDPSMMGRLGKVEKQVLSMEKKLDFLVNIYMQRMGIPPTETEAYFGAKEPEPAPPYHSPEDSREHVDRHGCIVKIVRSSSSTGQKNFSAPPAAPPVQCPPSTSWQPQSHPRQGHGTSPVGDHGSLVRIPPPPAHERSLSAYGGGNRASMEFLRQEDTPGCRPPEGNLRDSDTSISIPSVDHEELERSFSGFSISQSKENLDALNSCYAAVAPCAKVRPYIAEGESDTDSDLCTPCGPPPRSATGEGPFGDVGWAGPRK
Chain of Interleukin-17A (Homo sapiens) (Q16552 whole entry): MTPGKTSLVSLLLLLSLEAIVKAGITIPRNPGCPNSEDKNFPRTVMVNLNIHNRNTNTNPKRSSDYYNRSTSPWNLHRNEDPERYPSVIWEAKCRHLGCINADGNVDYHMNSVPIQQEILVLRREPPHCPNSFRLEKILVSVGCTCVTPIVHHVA

Compound	inhibition [1]	Emax [2]	inhibition [3]	EC50 [4]	Ki [5]	Emax [6]	Activity [7]	Activity [8]	Activity [9]	Activity [10]	Ki [11]	inhibition [15]	Activity [16]	inhibition [17]	Activity [18]	growth inhibition (GI) [19]	Activity [20]	inhibition [21]	also measured
COc1ccc(C(=O)c2cn(CCN3CCOCC3)c3ccc(O)cc23)cc1	> 50%	67.5%	> 50%	5.4 nM	> 10000 nM	70.4%	Active	101.9%	Active	105.2%	747 nM	–	–	–	–	–	–	–	–
O=C(c1cccc2ccccc12)c1cn(CCN2CCOCC2)c2ccc(O)cc12	> 50%	77.4%	> 50%	8.7 nM	2840 nM	54.6%	Active	101.9%	Active	118.7%	169 nM	–	–	–	–	–	–	–	–
COc1ccc(C(=O)c2cn(CC3CCOCC3)c3c(OCCCCCCNC(C)=O)cccc23)cc1	> 50%	–	> 50%	–	3920 nM	74.3%	–	114.8%	Active	128%	1970 nM	–	–	–	–	–	–	–	Activity [12]: Active; IC50 [13]: > 10000 nM; Emax [14]: 151%
O=C(c1cccc2ccccc12)c1cn(CC2CCOCC2)c2ccc(O)cc12	> 50%	64.4%	> 50%	14.7 nM	824 nM	52.4%	Active	95%	Active	108.1%	275 nM	inactive	inactive	inactive	inactive	inactive	inactive	inactive	–
O=C(c1cn(CCN2CCOCC2)c2ccc(O)cc12)C1CCCCC1	> 50%	74.1%	> 50%	18.6 nM	> 10000 nM	74.3%	Active	105.9%	Active	105.1%	895 nM	–	–	–	–	–	–	–	–
COc1ccc(C(=O)c2cn(CC3CCOCC3)c3c(OCCCCC(=O)O)cccc23)cc1	> 50%	–	> 50%	–	> 10000 nM	82.5%	–	105.6%	Active	129.1%	1310 nM	–	–	–	–	–	–	–	Activity [12]: Active; IC50 [13]: > 10000 nM; Emax [14]: 124%
COc1ccc(C(=O)c2cn(CC3CCOC3)c3ccc(OCc4ccccc4)cc23)cc1 (configuration not stated)	–	–	–	–	–	–	–	–	–	–	–	inactive	inactive	inactive	inactive	inactive	inactive	inactive	–
COc1ccc(C(=O)c2cn(CC3CCOCC3)c3c(OCc4ccccc4)cccc23)cc1	–	–	–	–	–	–	–	–	–	–	–	inactive	inactive	inactive	inactive	inactive	inactive	inactive	–
COc1ccc(C(=O)c2cn(CC3CCOCC3)c3ccc(OCC(=O)O)cc23)cc1	> 50%	57.4%	> 50%	70.2 nM	> 10000 nM	60.4%	Active	98.8%	Active	100.1%	1660 nM	–	–	–	–	–	–	–	–
O=C(c1cccc2ccccc12)c1cn(CC2CCOCC2)c2ccc(OCc3ccccc3)cc12	–	–	–	–	–	–	–	–	–	–	–	inactive	inactive	inactive	inactive	inactive	inactive	inactive	–
COc1ccc(C(=O)c2cn(CC3CCOCC3)c3c(OCC(=O)O)cccc23)cc1	> 50%	84.9%	> 50%	> 10000 nM	> 10000 nM	80.5%	Active	104.5%	Active	102.8%	582 nM	–	–	–	–	–	–	–	–
COC(=O)CCCCOc1cccc2c(C(=O)c3ccc(OC)cc3)cn(CC3CCOCC3)c12	> 50%	–	> 50%	–	1580 nM	77.8%	–	124.3%	Active	160.6%	201 nM	–	–	–	–	–	–	–	Activity [12]: Active; IC50 [13]: > 10000 nM; Emax [14]: 166%
